A short description of experiment [1]: Her2 expression decrease, cell viability multiplex – SKBR3 breast tumor cells, AlphaScreen, ATP viability, primary screen (AID 461;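 active means Her2 level under about 52% in both replicate screens, with viability over 70% of control, limit read from the data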;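 on Her2 level: lower value means less Her2 protein in the cells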;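 on viability: percent of carrier control wells set as 100% viability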). The settings on record: SKBR3 Her2 protein level, 18-24 h, measured here: SKBR3 viability, ATP luminescence, at 10 µM. On the technique in general: Alpha assays give light when donor and acceptor beads are brought close together.

For experiment [2], the target named is Receptor tyrosine-protein kinase erbB-2 (Homo sapiens) (UniProt P04626). The experiment is described as above. The settings on record: 18-24 h, at 10 µM, stronger effect = lower value.
A short description of experiment [3]: reduced viability of SK-BR-3 breast cancer cells – cell-based, 24 h, human, pilot screen (AID 572;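 active means viability at or below 10% of carrier control in both of two separate runs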;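 further: compound exposure lasted between 18 and 24 h rather than exactly 24 h; 100% = carrier-treated control wells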). The settings on record: SK-BR-3 viability, CellTiter-Glo luminescence, at 10 µM, stronger effect = lower value. In general terms: Cellular ATP, detected with luciferase, serves as a proxy for viable cell number.
Experiment [4] in a line: HUVEC growth inhibition – cell-based, human, primary screen (AID 575).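 Further: 100% = median of untreated cell wells with 0.1% DMSO on each plate.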 The settings on record: HUVEC proliferation, CellTiter-Glo luminescence, 72 h; at 10 µM; stronger effect = lower value. Put shortly:
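Assay system: primary human umbilical vein endothelial cells / Buffer or medium: endothelial basal medium with 2% FBS plus growth supplements / Compound dosing: one dose, 10 µM final, 0.1% DMSO / Timing: 72 h treatment at 37 °C / Signal: CTG luminescence / Benchmarks: 32 DMSO-only cell-control wells (high), 32 MePR drug-control wells (low) per plate / Plate: collagen-coated 384-well format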

Experiment [5] can be described thus: H69AR cell proliferation blockers – human, duplicate replicates, primary screen (AID 580;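 active means viability at or under a set limit in both replicates, limit being median viability minus 3 SD, cut at about 48% in these data, passing the limit was not always enough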;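 further: 100% = mean luminescence of untreated wells and 0% = no signal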). The settings on record: H69AR lung tumor cells viability, ATP luminescence, 72 h; at 10 µM; stronger effect = lower value.
Experiment [6] is described as follows: MRP1 drug-resistance reversers in H69AR cells – cell-based, doxorubicin co-treatment, pilot screen (AID 601;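 active means viability loss from added drug above about 55%, and viability with drug at most 40%, in both replicates, limit read from the data, passing the limit was not always enough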). The settings on record: CellTiter-Glo, 72 h, at 10 µM; for differential viability (reversal): stronger effect = higher value.
The nature of experiment [7]: yeast transport mutant growth inhibition pilot in 384-well plates, post-Golgi transport modulator project (AID 636; in the data active means inhibition above about 31%). The conditions noted are these: absorbance 615 nm, about 18 h, stronger effect = higher value.
Experiment [8] is described as follows: growth suppression of yeast trafficking mutant, preliminary HTS, modulators of trafficking downstream of Golgi apparatus project, 1536-format plate, OD 615 nm (AID 637; in the data active means inhibition above about 30%). The conditions noted are these: yeast transport mutant growth, absorbance 615 nm, 18 h; stronger effect = higher value.
The mark [9] stands for this setting: H69AR cells + 2 uM doxorubicin, measured here: viability with 2 uM doxorubicin, stronger effect = lower value.
The mark [10] stands for this setting: H69AR cells, compound alone cytotoxicity.

The source made the active and inactive calls.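 How the source made its calls, unless noted: active means viability at or below 30% in both replicate assays; inconclusive means viability at or below 30% in just one of the two assays; inactive means the rest.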

Sequence of Receptor tyrosine-protein kinase erbB-2 (Homo sapiens) (P04626 whole entry, looked up): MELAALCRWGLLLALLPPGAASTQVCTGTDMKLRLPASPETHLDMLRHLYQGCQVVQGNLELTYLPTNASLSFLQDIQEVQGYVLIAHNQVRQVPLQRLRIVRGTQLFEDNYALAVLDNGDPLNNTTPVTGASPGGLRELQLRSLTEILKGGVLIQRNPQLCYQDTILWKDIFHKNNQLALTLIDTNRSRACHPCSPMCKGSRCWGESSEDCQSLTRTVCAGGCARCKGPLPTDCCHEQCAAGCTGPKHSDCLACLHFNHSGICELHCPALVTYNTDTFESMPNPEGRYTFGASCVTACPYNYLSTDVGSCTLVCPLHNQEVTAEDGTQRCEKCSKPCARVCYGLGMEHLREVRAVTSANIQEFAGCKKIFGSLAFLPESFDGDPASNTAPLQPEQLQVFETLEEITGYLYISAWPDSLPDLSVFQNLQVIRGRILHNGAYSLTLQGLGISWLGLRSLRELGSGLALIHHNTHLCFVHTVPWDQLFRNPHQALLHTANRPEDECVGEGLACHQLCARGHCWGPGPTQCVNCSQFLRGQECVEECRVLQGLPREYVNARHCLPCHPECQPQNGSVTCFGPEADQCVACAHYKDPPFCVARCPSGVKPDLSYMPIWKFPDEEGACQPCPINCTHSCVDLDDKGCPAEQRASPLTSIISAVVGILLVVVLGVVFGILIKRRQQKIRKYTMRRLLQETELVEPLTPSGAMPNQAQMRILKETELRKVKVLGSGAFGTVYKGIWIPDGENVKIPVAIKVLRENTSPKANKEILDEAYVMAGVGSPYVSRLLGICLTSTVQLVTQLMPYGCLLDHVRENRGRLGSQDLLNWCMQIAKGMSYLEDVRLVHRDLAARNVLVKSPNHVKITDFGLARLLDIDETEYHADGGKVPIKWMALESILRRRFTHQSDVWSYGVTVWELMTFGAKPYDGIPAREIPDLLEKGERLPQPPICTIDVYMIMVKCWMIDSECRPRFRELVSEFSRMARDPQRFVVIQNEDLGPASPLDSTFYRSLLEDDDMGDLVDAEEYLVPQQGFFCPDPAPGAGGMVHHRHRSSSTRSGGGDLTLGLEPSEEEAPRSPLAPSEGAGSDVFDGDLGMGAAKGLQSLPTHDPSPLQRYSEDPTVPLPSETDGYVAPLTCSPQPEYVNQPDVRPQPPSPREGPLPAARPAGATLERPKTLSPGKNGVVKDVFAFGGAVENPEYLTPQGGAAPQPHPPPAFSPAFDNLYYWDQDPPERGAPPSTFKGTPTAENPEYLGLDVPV

In the case of `Cc1cc2c(c(=O)n1CCc1ccccc1)C(C(C)C)C(C#N)=C(N)O2` (stereo not given), the viability in experiment [1] is 95%; in experiment [3], 95% (inactive); in experiment [4], 93.9% (inactive); in experiment [5] it was 83.5% (inactive); in experiment [6] (setting [9]), 92.8%; in experiment [6] (setting [10]), 83.5%. Moreover, the Her2 level in experiment [2] was 87% (inactive). The differential viability (reversal) in experiment [6] (H69AR cells + 2 uM doxorubicin) was -9.34% (inactive). Besides, the inhibition in experiment [7] was -4.87% (inactive); in experiment [8], 2.79% (inactive).

Take `CCCCOc1ccc(-c2nnn(CC(=O)Nc3ncc(CC(=O)OCC)s3)n2)cc1`: the viability in experiment [1] was 122%; in experiment [3], 122% (inactive); in experiment [4], 74.5% (inactive); in experiment [5] it was 84% (inactive); in experiment [6] (setting [9]) it was 88.4%; in experiment [6] (setting [10]), 84%. Also, the Her2 level in experiment [2] is 100% (inactive). Also, the differential viability (reversal) in experiment [6] (H69AR cells + 2 uM doxorubicin) is -4.45% (inactive). Moreover, the inhibition in experiment [7] was -7.11% (inactive); in experiment [8] it was -1.59% (inactive).

Turning to `CCn1c(SCC(=O)Nc2nccs2)nnc1-c1ccncc1`, the viability was 101% in experiment [1]; 101% (inactive) in experiment [3]; 87% (inactive) in experiment [4]; 84.8% (inactive) in experiment [5]; 87.1% in experiment [6] (setting [9]); 84.8% in experiment [6] (setting [10]). For the same compound, in experiment [2], the Her2 level is 63.5% (inactive). In experiment [6] (H69AR cells + 2 uM doxorubicin), the differential viability (reversal) is -2.34% (inactive). Moreover, the inhibition was -2.11% (inactive) in experiment [7] and 2.7% (inactive) in experiment [8].

Consider `Cc1cccc(NC(=O)Cn2c(=O)n(C)c3ccccc32)c1`, for which the viability in experiment [1] is 100%; in experiment [3] it was 100% (inactive); in experiment [4], 100% (inactive); in experiment [5], 102% (inactive); in experiment [6] (setting [9]) it was 92.9%; in experiment [6] (setting [10]), 102%. The Her2 level in experiment [2] is 90.5% (inactive). In experiment [6] (H69AR cells + 2 uM doxorubicin), the differential viability (reversal) is 9.13% (inactive). Besides, the inhibition was -3.33% (inactive) in experiment [7] and -2.7% (inactive) in experiment [8].

As to `COc1ccccc1CN1CC(C(=O)N2CCN(c3ccc(F)cc3)CC2)CC1=O` (stereo not given), the viability in experiment [1] was 92%; in experiment [3], 92% (inactive); in experiment [4], 98% (inactive); in experiment [5], 88.8% (inactive); in experiment [6] (setting [9]) it was 92.3%; in experiment [6] (setting [10]) it was 88.8%. Also, the Her2 level in experiment [2] was 86% (inactive). The differential viability (reversal) in experiment [6] (H69AR cells + 2 uM doxorubicin) is -3.51% (inactive). Also, the inhibition in experiment [7] was -2.24% (inactive); in experiment [8] it was 11.5% (inactive).

Take `c1ccc(Cc2ccc(OCCn3cncn3)cc2)cc1`: the viability in experiment [1] was 84%; in experiment [3] it was 84% (inactive); in experiment [4], 98.6% (inactive); in experiment [5], 95% (inactive); in experiment [6] (setting [9]), 80.4%; in experiment [6] (setting [10]), 95%. Also, the Her2 level in experiment [2] was 108% (inactive). Further, the differential viability (reversal) in experiment [6] (H69AR cells + 2 uM doxorubicin) was 14.6% (inactive). For the same compound, the inhibition in experiment [7] was -3.92% (inactive); in experiment [8], -7.38% (inactive).

Regarding `O=c1[nH]c2cccnc2n1Cc1ccco1`, the viability was 90% in experiment [1]; 90% (inactive) in experiment [3]; 107% (inactive) in experiment [4]; 97.5% (inactive) in experiment [5]; 83.8% in experiment [6] (setting [9]); 97.5% in experiment [6] (setting [10]). The Her2 level in experiment [2] is 88% (inactive). Further, the differential viability (reversal) in experiment [6] (H69AR cells + 2 uM doxorubicin) was 13.8% (inactive). For the same compound, the inhibition in experiment [7] is -4.32% (inactive); in experiment [8], 0.83% (inactive).

For `COc1ccccc1CNC(=O)CCNC(=O)Cn1ccc2ccccc2c1=O`, the viability is 93% in experiment [1]; 93% (inactive) in experiment [3]; 98.3% (inactive) in experiment [4]; 100% (inactive) in experiment [5]; 87.4% in experiment [6] (setting [9]); 100% in experiment [6] (setting [10]). The Her2 level in experiment [2] is 92% (inactive). The differential viability (reversal) in experiment [6] (H69AR cells + 2 uM doxorubicin) was 12.8% (inactive). Moreover, the inhibition in experiment [7] is -0.13% (inactive); in experiment [8], 4.59% (inactive).

With `Cc1nc2ccccn2c1/C(O)=C1\C(=O)C(=O)N(CCN2CCOCC2)C1c1cccs1` (stereo not given), the viability was 94.5% in experiment [1]; 94.5% (inactive) in experiment [3]; 108% (inactive) in experiment [4]; 98.7% (inactive) in experiment [5]; 94.6% in experiment [6] (setting [9]); 98.7% in experiment [6] (setting [10]). In experiment [2], the Her2 level is 90.5% (inactive). The differential viability (reversal) in experiment [6] (H69AR cells + 2 uM doxorubicin) is 4.16% (inactive). The results for the inhibition in experiment [7] and in experiment [8] were -8.78% (inactive) and 0.67% (inactive), respectively.

In the case of `O=C(NC1CCCCCC1)C1c2ccccc2C(=O)N1Cc1cccnc1` (stereo not given), the viability in experiment [1] is 108%; in experiment [3], 108% (inactive); in experiment [4], 74.3% (inactive); in experiment [5], 90.1% (inactive); in experiment [6] (setting [9]), 103%; in experiment [6] (setting [10]), 90.1%. Besides, the Her2 level in experiment [2] is 99.5% (inactive). Besides, the differential viability (reversal) in experiment [6] (H69AR cells + 2 uM doxorubicin) was -12.5% (inactive). Further, the inhibition in experiment [7] was 0.13% (inactive); in experiment [8], -7.3% (inactive).

Take `COc1ccc2c(=O)c3c(=O)n(Cc4ccco4)c(C(C)C)nc3oc2c1`: the viability in experiment [1] is 96%; in experiment [3] it was 96% (inactive); in experiment [4] it was 101% (inactive); in experiment [5] it was 99.4% (inactive); in experiment [6] (setting [9]) it was 90.1%; in experiment [6] (setting [10]), 99.4%. Besides, the Her2 level in experiment [2] was 93% (inactive). Also, the differential viability (reversal) in experiment [6] (H69AR cells + 2 uM doxorubicin) is 9.28% (inactive). Besides, the inhibition was -3.73% (inactive) in experiment [7] and -9.52% (inactive) in experiment [8].

Turning to `Cc1ccc(Cn2ncc3c(NCCCN4CCOCC4)ncnc32)cc1`, the viability in experiment [1] is 92.5%; in experiment [3] it was 92.5% (inactive); in experiment [4], 96.8% (inactive); in experiment [5] it was 102% (inactive); in experiment [6] (setting [9]), 83.6%; in experiment [6] (setting [10]), 102%. Besides, in experiment [2], the Her2 level is 92.5% (inactive). Also, the differential viability (reversal) in experiment [6] (H69AR cells + 2 uM doxorubicin) is 18.2% (inactive). For the same compound, the results for the inhibition in experiment [7] and in experiment [8] were -2.63% (inactive) and 0.32% (inactive), respectively.

Take `Cc1ccc(C)c(/C(O)=C2\C(=O)C(=O)N(CCCN3CCOCC3)C2c2cccnc2)c1` (stereo not given): the viability is 99% in experiment [1]; 99% (inactive) in experiment [3]; 91.4% (inactive) in experiment [4]; 90.2% (inactive) in experiment [5]; 95.3% in experiment [6] (setting [9]); 90.2% in experiment [6] (setting [10]). In experiment [2], the Her2 level is 101% (inactive). Moreover, in experiment [6] (H69AR cells + 2 uM doxorubicin), the differential viability (reversal) is -5.11% (inactive). Besides, the inhibition in experiment [7] was -3.59% (inactive); in experiment [8], -2.33% (inactive).

For `COc1ccc(-n2c(COc3cccc(C)c3)nnc2SCC(=O)NCc2ccco2)cc1`, the viability in experiment [1] is 126%; in experiment [3], 126% (inactive); in experiment [4], 84.4% (inactive); in experiment [5], 85.4% (inactive); in experiment [6] (setting [9]) it was 95.7%; in experiment [6] (setting [10]) it was 85.4%. Moreover, the Her2 level in experiment [2] is 91% (inactive). In addition, the differential viability (reversal) in experiment [6] (H69AR cells + 2 uM doxorubicin) was -10.3% (inactive). In addition, the values for the inhibition in experiment [7] and in experiment [8] were -2.84% (inactive) and -1.43% (inactive), respectively.

In general, viability refers to a read-out of living cells in per cent, often relative to untreated cells. One may read the inhibition as the relative decrease from the control value, in per cent.

These data come from PubChem BioAssay.
